Activity calls are given as the source filed them. No cut-off for these calls is given here.
Experiments:
Type in all cases: functional, cell-based
[1] = system: HT-29; assay: Apoptosis induction in human HT29 cells after 24 hrs; details: HT-29, 24 h
How it was run: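 HT29 cells seeded at 25 000/well and attached 24 h, then exposed for 24 h at 37 C to compound (0-1000 M, added from DMSO; final DMSO 0.5%, 1.0% at 600 µM). Cells harvested, stained with PI, and 10 000 events counted by flow cytometry. PI-negative cells scored as living and EC50 fitted from the curves. Mean of 3-4 independent experiments.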

[2] = system: HT-29; assay: Induction of PARP cleavage in human HT29 cells after 8 hrs
How it was run: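 HT29 cells incubated 8 h with a range of compound concentrations. The 116 kDa PARP cleavage was detected by Western blot.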

[3] = system: SW480; assay: Inhibition of serum-induced expression of cyclin D in human SW480 cells after 5 hrs
How it was run: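 SW480 cells starved of serum overnight, then stimulated with serum for 5 h with or without a range of compound concentrations. Cyclin D1 level read by Western blot.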

[4] = system: HT-29; assay: Induction of DNA fragmentation in human HT29 cells after 48 hrs by Nicoletti assay
How it was run: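 HT29 cells seeded 25 000/well, attached 24 h, then treated with compound for 48 h. Trypsinized, resuspended in Nicoletti buffer (0.1% Tx-100, 0.1% Na citrate, 50 g/mL PI), held overnight at 4 C. DNA content of nuclei measured by FACS to assess fragmentation.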

[5] = system: HT-29; assay: Effect on cell death in HT29 cells pretreated with GSH synthesis inhibitor BSO; details: Homo sapiens
How it was run: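 HT29 cells seeded 25 000/well, attached 24 h; 200 µM BSO for 4 h at 37 C, washed, then medium with or without EtGSH (10 mM) 3 h, washed. Then compound in DMSO (final 0.5%) for 24 h at 37 C; cells harvested, stained with PI, 10 000 events by flow cytometry; PI-negative cells counted as living. Mean of four independent experiments, standard deviations.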

EC50 [1] [µM] | SMILES | Activity [2] | Activity [3] | Activity [4] | Activity [5]
> 1000 | CC(=O)N[C@@H](C(=O)O)C(C)(C)SN=O |  |  |  | 
> 1000 | CC(=O)Oc1ccccc1C(=O)O [ASPIRIN] |  |  |  | 
40.1 | CC(=O)Oc1ccccc1C(=O)Oc1ccc(CCl)cc1 | Active | Active |  | 
9.3 | CC(=O)Oc1ccc(CO[N+](=O)[O-])cc1 | Active | Active |  | 
107 | CC(=O)Oc1ccccc1C(=O)Oc1ccc(CO[N+](=O)[O-])cc1 | Active | Active | Active | Active
> 1000 | CC(=O)Oc1ccccc1C(=O)Oc1cccc(CO)c1 |  |  |  | 
1000 | CC(=O)Oc1ccccc1C(=O)Oc1cccc(CO[N+](=O)[O-])c1 [NCX-4016] |  | inactive |  | 

SMILES | EC50 [1] [µM] | Activity [2] | Activity [3] | Activity [4] | Activity [5]
CC(=O)Oc1ccc(CCl)cc1 | 8.7 | Active | Active | Active | Active

— ChEMBL document CHEMBL1139864, “Chemical insights in the concept of hybrid drugs: the antitumor effect of nitric oxide-donating aspirin involves a quinone methide but not nitric oxide nor aspirin” (J Med Chem, 2007)
